# CHO parental Ca: ATP-evoked calcium signal inhibitors, parental CHO, primary screen, counter-screen for OX1R antagonist project, cell-based, fluorescence, Fluo-8 calcium dye. inhibition, % at 5.6 µM. parental CHO-K1, ATP-induced calcium, Fluo-8 fluorescence. AID 463079, 2010. 330,000 compounds, 0.63% hits;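 active = inhibition above that plate's mean sample inhibition plus 3 SD, cut at about 26% in these data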;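 also: 0% = ATP-challenged DMSO wells and 100% = DMSO wells without ATP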
#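 Assay system: untransfected parental CHO cell line. Also added: ATP agonist challenge. Dosing: one dose, 5.6 µM nominal. Measured by: Fluo-8 fluorescence. Read-out: % inhibition. Benchmarks: ATP wells versus no-ATP DMSO wells. Repeats: no replicates.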
# OX1R antag-1: OX1R (HCRTR1) antagonists, primary screen, fluorescence, CHO/OX1R cells, Fluo-8 calcium, orexin A. Orexin/Hypocretin receptor type 1 (Homo sapiens), O43613. Fluo-8 calcium fluorescence. inhibition, % at 5 µM. 330,000 compounds, 0.43% hits;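 active = inhibition above its plate's threshold, mean inhibition of all tested compounds on the plate plus 3 SD, cut at about 37% in these data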;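 also: 0% = orexin A challenge wells and 100% = SB-334867-A antagonist wells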
# Target sequence (O43613 whole entry, looked up): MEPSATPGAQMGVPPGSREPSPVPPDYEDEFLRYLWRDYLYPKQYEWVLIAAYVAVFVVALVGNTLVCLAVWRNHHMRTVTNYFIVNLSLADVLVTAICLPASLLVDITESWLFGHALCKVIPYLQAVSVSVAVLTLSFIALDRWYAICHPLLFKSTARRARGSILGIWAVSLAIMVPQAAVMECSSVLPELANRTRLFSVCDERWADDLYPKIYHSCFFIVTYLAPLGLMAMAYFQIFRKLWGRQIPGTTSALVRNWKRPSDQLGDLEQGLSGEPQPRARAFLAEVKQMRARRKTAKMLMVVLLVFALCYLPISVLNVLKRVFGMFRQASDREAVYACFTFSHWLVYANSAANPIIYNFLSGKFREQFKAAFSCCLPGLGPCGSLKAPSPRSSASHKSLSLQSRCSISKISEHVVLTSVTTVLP
# TAAR1 antag: human TAAR1 antagonists, primary screen, Fluo-8 calcium fluorescence, CHO RD-HGA16 cells. Trace amine-associated receptor 1 (Homo sapiens), Q96RJ0. 360,000 compounds, 1.5% hits. inhibition, % at 3 µM. antagonist;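 active = inhibition above a per-plate cutoff, the mean inhibition of test compounds on that plate plus 3 SD, cut at about 49% in these data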;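 also: 0% = DMSO plus EC80 beta-PEA response and 100% = DMSO alone without agonist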
#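 Test system – hTAAR1-expressing CHO RD-HGA16 cells, Gα16-coupled · Reagent – β-PEA at EC80 concentration, post-compound challenge · Compound dosing – 3 µM, single point · Timing – 140 s kinetic read after compound, 140 s after agonist · Detection – Fluo-8 intracellular calcium dye fluorescence, real-time kinetic reads · Control set – DMSO and EC80 PEA controls · Repeats – n of 1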
# TAAR1 ag: human TAAR1 agonists, primary screen, Fluo-8 calcium fluorescence, CHO RD-HGA16 cells | Trace amine-associated receptor 1 (Homo sapiens), Q96RJ0 | vehicle wells 0%, saturating PEA agonist 100% | activation, % at 3 µM | 360,000 compounds, 0.99% hits | AID 624467, 2012;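 active = activation above the mean activation of all test compounds in the run plus 3 SD, cut at about 38% in these data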
#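 Test system: RD-HGA16 (CHO) cells co-expressing Gα16 and hTAAR1; dosing: one-point dosing at 3 µM (nominal); timing: 17-24 h seeding, 75 min 37 °C dye, 30 min RT; signal: kinetic Fluo-8 calcium fluorescence; read-out basis: % activation relative to PEA EC100 response; controls: DMSO and PEA EC100; replicates: n 1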
# OX1R antag-2: antagonists of human orexin 1 receptor (OX1R). Orexin/Hypocretin receptor type 1 (Homo sapiens), O43613. OX1R-expressing cells, FRET antagonist read-out. inhibition, % at 6.6 µM. 330,000 compounds, 1.8% hits; in the data active = inhibition mostly above about 38%, no sharp cut-off; inactive = mostly below about 40%;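 also: 0% = agonist challenge alone and 100% = reference antagonist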
# TAAR1 ag conf: human TAAR1 agonists, retest of hits, confirmation, Fluo-8 calcium fluorescence, CHO RD-HGA16 cells | shares compounds with TAAR1 ag | scaled: DMSO 0%, maximal phenethylamine 100% | activation, % at 3 µM | 2,400 compounds, 82% hits | AID 651783, 2012;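 active = activation above a cutoff set at the run's mean compound activation plus 3 SD, cut at about 39% in these data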
# Ga16 nonsel ag: nonselective calcium mobilization agonists, CHO-Ga16 cells, counter-screen for hTAAR1 agonist project, cell-based, fluorescence, CHO-Ga16 parental line; 2,400 compounds, 50% hits; shares compounds with TAAR1 ag; Fluo-8 calcium fluorescence; normalized to maximal ATP response, DMSO zero; activation, % at 3 µM; AID 651787, 2012;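 active = activation above the run cutoff, the mean activation over all tested wells plus 3 SD, cut at about 12% in these data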;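 also: 0% = DMSO wells and 100% = maximal ATP response on the peak over basal ratio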
# TAAR1 desensitize: TAAR1 desensitization by agonist hits, confirmation, counter-screen for TAAR1 agonist project, cell-based, fluorescence, tachyphylaxis. shares compounds with TAAR1 ag. 2,400 compounds, 46% hits. CHO RD-HGA16 hTAAR1, Fluo-8 calcium, beta-PEA response inhibition. AID 651951, 2012. inhibition, % at 3 µM;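 active = inhibition above the run cutoff, the mean inhibition of all test compounds plus 3 SD, cut at about 49% in these data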;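 also: beta-PEA stimulus applied at its EC80; loss of beta-PEA calcium signal after compound pretreatment read as receptor desensitization; 0% = DMSO with beta-PEA at EC80 and 100% = DMSO alone without agonist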
# Ga16 nonsel ant: inhibition of ATP-evoked calcium response in CHO-Ga16 cells, counter-screen for TAAR1 agonist project, cell-based, fluorescence; shares compounds with TAAR1 ag; CHO-Ga16 ATP-induced calcium, Fluo-8 fluorescence; inhibition, % at 3 µM; 2,400 compounds, 39% hits; AID 651952, 2012;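 active = inhibition above the plate's mean compound inhibition plus 3 SD, computed per plate, cut at about 22% in these data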;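 also: 0% = EC80 ATP with DMSO and 100% = DMSO wells without ATP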
# Numbers without * were called inactive; . = not tested or not shown. Most compounds without a hit are left out; they make up all but 4% or so of the library.
SMILES,CHO parental Ca,OX1R antag-1,TAAR1 antag,TAAR1 ag,OX1R antag-2,TAAR1 ag conf,Ga16 nonsel ag,TAAR1 desensitize,Ga16 nonsel ant
CN(C)S(=O)(=O)c1ccc(C(=O)NCC(=O)N/N=C/c2ccccc2)cc1,-4,-16,.,.,12,.,1,.,5
Cc1ccc(S(=O)(=O)/C(C#N)=C/c2c(Oc3ccc(Cl)cc3)nc3c(C)cccn3c2=O)cc1,-10,-10,.,.,12,.,.,.,.
Nc1nc(CN2CCc3ccccc3C2)nc(Nc2ccccc2)n1,-18,-20,19,59*,34,85*,1,47,10
O=C(Nc1ccccc1)N1CCc2ccccc2C1,-17,0,20,48*,3,54*,5,14,5
Cc1cc(C)cc(C(O)c2ncc(-c3ccccc3F)[nH]2)c1 (stereo not given),.,.,5,9,.,.,.,.,.
O=C(N[C@@H](Cc1cccnc1)C(=O)N1CCC[C@H]1C(=O)NCCc1ccccc1Cl)c1ccc(Cl)cc1Cl,.,.,66*,65*,.,72*,1,89*,-1
CCCC(=O)Nc1cccc(-c2nc3ccccc3o2)c1,-16,-21,-2,15,57,.,.,.,.
FC(F)(F)c1cc(CO[C@@H]2CCCN[C@@H]2c2ccccc2)cc(C(F)(F)F)c1,-1,-20,15,70*,6,37,29*,8,4
CCCS(=O)(=O)NC(=O)C1(C)CCN(C(=O)c2c(-c3ccccc3)noc2C)C1 (stereo not given),.,.,-11,0,.,.,.,.,.
CN1OC[C@@H]2CN(Cc3ccccc3)[C@H](c3cccc(Oc4ccccc4)c3)C[C@@H]21,.,.,-1,0,.,.,.,.,.
Cc1ccc(SCC(=O)Nc2ccc(N3CCN(C)CC3)c(F)c2)c(C)c1,-22,-15,52*,60*,4,80*,2,75*,7
CCC(C)(C)NC(=O)C(c1cccc(OC)c1)N(C(=O)c1ccn[nH]1)c1cccc(OC)c1 (stereo not given),-20,-17,39,50*,23,26,14*,39,28*
Cc1cc(C(=O)Nc2ccccc2Cl)n(-c2ccccc2)n1,-17,-34,1,1,7,.,.,.,.
Cn1c(=O)c2c(nc(N3CCCCCC3)n2Cc2cccc3ccccc23)n(C)c1=O,-27,-30,11,66*,9,72*,42*,35,28*
O=C(CSc1nc(O)cc(=O)n1C1CCCC1)Nc1cccc(Cl)c1Cl,-5,3,-29,-1,9,.,.,.,.
O=C(COC(=O)c1c2c(nc3ccccc13)/C(=C\c1cccs1)CCC2)Nc1ccccc1,-18,-12,20,3,10,.,.,.,.
O=C(O)C1CC=C(Cl)CC1C(=O)NCC1OCCc2ccccc21 (stereo not given),-6,-17,.,.,8,.,0,.,2
CN(C)c1ccc(-c2csc(C(O)c3ccc(F)cc3)n2)cc1 (stereo not given),.,.,91*,77*,.,90*,59*,98*,73*
NCCCC[C@@H]1NC(=O)c2cc([N+](=O)[O-])cc(I)c2SC[C@@H](C(N)=O)NC(=O)[C@H](CCC(N)=O)NC1=O,-9,0,1,6,46,.,.,.,.
COc1ccccc1Cn1c(C)c(C(=O)NCc2ccc(C#N)cc2)sc1=O,.,.,94*,134*,.,106*,69*,78*,45*
COc1ccccc1N1CCN(Cc2cn[nH]c2-c2ccc(F)cc2)CC1,-41,-45,0,121*,12,123*,80*,48,6
COc1ccccc1N(C)S(=O)(=O)c1ccc(C(=O)NCCc2ccc(F)cc2)cc1,-3,-21,42,16,21,.,.,.,.
CC1C(c2ccccc2)OCCN1C(=S)Nc1ccc(S(=O)(=O)N2CCCCC2)cc1 (stereo not given),.,.,10,55*,.,56*,7,34,32*
CCCOc1ccc(C(=O)NNC(=S)NC(=O)c2ccccc2[N+](=O)[O-])cc1,-2,-8,26,79*,7,28,28*,16,27*
CCCNC(=O)c1cc(C2CCCN(C(=O)c3cc(F)ccc3C)C2)on1 (stereo not given),.,.,-25,3,.,.,.,.,.
SMILES,CHO parental Ca,OX1R antag-1,TAAR1 antag,TAAR1 ag,OX1R antag-2,TAAR1 ag conf,Ga16 nonsel ag,TAAR1 desensitize,Ga16 nonsel ant
CCOC(=O)c1noc2c1CCC2,.,.,-12,1,.,.,.,.,.
CC1NC(C)c2c(ccc3ccccc23)O1 (stereo not given),.,.,.,.,.,.,1,.,6
CCN(CC(O)CON=C1c2ccccc2-c2ccccc21)S(=O)(=O)c1ccc(Cl)cc1 (stereo not given),-5,-3,28,5,31,.,.,.,.
COc1cccc(CN2CCN(Cc3cc4ccccc4[nH]3)CC2CCO)c1 (stereo not given),3,12,69*,63*,5,70*,49*,81*,56*
Cc1ccccc1C(=O)c1cccn1CC(=O)NCCCc1ccccc1,-7,-6,-38,-3,20,.,.,.,.
CCOC(=O)c1[nH]cnc1C(=O)N1CCN(C(=O)OC(C)(C)C)CC1,-7,10,-5,2,-1,.,.,.,.
O=C(Cn1nnc(N2CCCC2)n1)N/N=C/c1ccc(Cl)cc1,-20,-17,-4,58*,7,85*,5,28,2
COc1ccc(C(C)(C)C)cc1N1C(=O)[C@@H]2CSCCS(=O)(=O)N2C1=O,.,.,-1,-1,.,.,.,.,.
O=C(CCc1nc(-c2ccccc2Cl)no1)NCCc1ccccc1,-13,-23,-9,58*,15,68*,2,43,11
CC(C)(C)c1ccc(CSc2nc(N)cc(=O)[nH]2)cc1,15,-9,.,.,-6,.,.,.,.
CCCc1c(Cc2cccc(F)c2)ncn1CCc1ccccc1OC,.,.,35,50*,.,79*,14*,61*,20

# Screening results from PubChem.
